Assay results taken from ChEMBL document CHEMBL4041482, “Synthesis, evaluation, and CoMFA study of fluoroquinophenoxazine derivatives as bacterial topoisomerase IA inhibitors” (Eur J Med Chem, 2017).
In brackets after ≈: the same amount, converted by molar mass.

Experiments:
[1] = Stability of the compound in DMSO-d6 solvent after several weeks by 1H NMR method; assay type: physicochemical
[2] = Solubility in DMSO-d6 solvent by 1H NMR method; assay type: physicochemical
Escherichia coli [3] = assay: Antibacterial activity against Escherichia coli BAS3023 harboring imp mutant by microdilution method; assay type: functional
Method in brief: (§1)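 MICs determined by standard broth microdilution in cation-adjusted Mueller-Hinton Broth; E. coli BAS3023 carries an imp mutation conferring membrane permeability to small molecules, MG1655 K12 is wild type.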

[4] = Stability of the compound in DMSO-d6 solvent after several weeks by HPLC method; assay type: physicochemical
[5] = Inhibition of human topoisomerase type 1B assessed as reduction in enzyme-mediated relaxation of supercoiled pBAD/Thio DNA after 30 mins by agarose gel electrophoresis method
Method in brief: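 Human topoisomerase I, 0.5 U, in manufacturer's reaction buffer; enzyme mixed with compound before 200 ng supercoiled pBAD/Thio plasmid added, 20 μL final. 37 °C for 30 minutes; stopped with SDS/bromophenol blue/glycerol buffer; agarose gel electrophoresis read-out.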

Escherichia coli [6] = assay: Antibacterial activity against Escherichia coli K12 MG1655 by microdilution method; assay type: functional; settings: K-12 substr. MG1655; method in brief: as §1
[7] = Inhibition of recombinant Escherichia coli topoisomerase 1a expressed in Escherichia coli assessed as reduction in enzyme-mediated relaxation of supercoiled pBAD/Thio DNA preincubated with enzyme followed by substrate addition measured after 30 mins by ethidium bromide staining based agarose gel electrophoresis method
[8] = Inhibition of recombinant Escherichia coli DNA gyrase expressed in Escherichia coli assessed as reduction in enzyme-mediated supercoiling of relaxed circular DNA preincubated with enzyme followed by substrate addition measured after 30 mins by agarose gel electrophoresis method
[9] = molecular target: DNA topoisomerase 2-alpha (Homo sapiens, UniProt P11388); assay: Inhibition of human topoisomerase-2alpha assessed as reduction in enzyme-mediated decatenation using kinetoplast DNA as substrate after 15 mins by ethidium bromide staining based agarose gel electrophoresis method
[10] = Inhibition of recombinant Escherichia coli topoisomerase 1a expressed in Escherichia coli assessed as reduction in enzyme-mediated relaxation of supercoiled pBAD/Thio DNA preincubated with enzyme followed by substrate addition measured after 30 mins by high-throughput screening assay
Bacillus spizizenii = assay: Antibacterial activity against Bacillus subtilis ATCC 6633 by microdilution method; assay type: functional
Method in brief: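 Broth microdilution per standard protocol in cation-adjusted Mueller-Hinton broth; MIC taken as lowest inhibiting concentration.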

Vero = assay: Cytotoxicity against African green monkey Vero cells assessed as reduction in cell viability after 72 hrs by MTS assay; assay type: cell-based; settings: Chlorocebus sabaeus
[11] = system: Mycobacterium tuberculosis; assay: Antimycobacterial activity against Mycobacterium tuberculosis H37Rv after 7 days by microplate alamar blue assay; assay type: functional; settings: 168 h

Chain of DNA topoisomerase 2-alpha (P11388 whole entry): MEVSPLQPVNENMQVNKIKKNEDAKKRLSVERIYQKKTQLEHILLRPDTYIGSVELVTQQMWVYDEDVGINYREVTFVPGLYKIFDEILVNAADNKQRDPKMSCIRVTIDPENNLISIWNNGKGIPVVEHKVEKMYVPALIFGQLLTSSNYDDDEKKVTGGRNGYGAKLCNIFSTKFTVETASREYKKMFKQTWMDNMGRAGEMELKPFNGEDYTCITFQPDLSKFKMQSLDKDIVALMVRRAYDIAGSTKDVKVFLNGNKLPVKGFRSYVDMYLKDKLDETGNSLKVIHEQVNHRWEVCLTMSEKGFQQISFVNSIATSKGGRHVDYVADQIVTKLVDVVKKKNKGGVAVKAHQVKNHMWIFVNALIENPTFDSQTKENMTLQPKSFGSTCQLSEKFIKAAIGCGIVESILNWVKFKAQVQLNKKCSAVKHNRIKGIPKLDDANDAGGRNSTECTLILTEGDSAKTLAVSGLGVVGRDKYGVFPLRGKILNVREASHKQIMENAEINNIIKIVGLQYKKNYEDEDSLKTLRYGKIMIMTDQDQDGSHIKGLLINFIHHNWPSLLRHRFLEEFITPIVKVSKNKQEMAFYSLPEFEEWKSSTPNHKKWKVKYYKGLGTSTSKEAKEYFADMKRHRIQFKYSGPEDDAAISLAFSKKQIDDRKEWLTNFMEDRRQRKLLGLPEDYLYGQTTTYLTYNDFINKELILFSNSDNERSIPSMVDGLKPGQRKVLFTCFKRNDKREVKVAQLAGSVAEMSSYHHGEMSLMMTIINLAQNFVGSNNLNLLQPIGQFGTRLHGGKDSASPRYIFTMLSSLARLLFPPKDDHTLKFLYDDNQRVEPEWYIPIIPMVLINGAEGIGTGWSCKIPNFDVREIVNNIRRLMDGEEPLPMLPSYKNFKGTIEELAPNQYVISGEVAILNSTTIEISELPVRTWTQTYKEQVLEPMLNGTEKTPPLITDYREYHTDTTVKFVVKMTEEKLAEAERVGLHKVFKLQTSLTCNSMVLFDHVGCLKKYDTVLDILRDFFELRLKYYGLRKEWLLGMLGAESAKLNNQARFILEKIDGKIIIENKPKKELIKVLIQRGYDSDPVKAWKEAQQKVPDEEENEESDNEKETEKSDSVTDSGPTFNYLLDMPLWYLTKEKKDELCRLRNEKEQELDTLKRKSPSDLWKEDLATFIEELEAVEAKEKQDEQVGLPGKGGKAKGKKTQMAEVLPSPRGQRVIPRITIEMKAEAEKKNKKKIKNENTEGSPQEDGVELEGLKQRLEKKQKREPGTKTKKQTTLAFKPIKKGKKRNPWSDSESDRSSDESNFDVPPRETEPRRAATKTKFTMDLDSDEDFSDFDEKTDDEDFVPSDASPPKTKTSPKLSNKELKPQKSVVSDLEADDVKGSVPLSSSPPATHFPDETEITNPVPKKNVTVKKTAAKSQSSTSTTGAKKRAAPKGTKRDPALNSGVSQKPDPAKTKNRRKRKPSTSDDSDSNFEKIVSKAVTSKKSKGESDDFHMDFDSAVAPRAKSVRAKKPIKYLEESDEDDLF

Structure (SMILES)	Stability [1]	solubility [2]	MIC (Escherichia coli [3])	Stability [4]	IC50 [5]	MIC (Escherichia coli [6])	IC50 [7]	pIC50 [7]	IC50 [8]	IC50 [9]	IC50 [10]	MIC (Bacillus spizizenii)	IC50 (Vero)	MIC [11]
Nc1ccc2c(c1)Oc1c(F)c(F)cc3c(=O)c(C(=O)O)cn-2c13	Stable	Insoluble	0.78 to 1.56 µM (≈ 0.258 to 0.515 µg/mL)	Stable	31.3 µM	> 200 µM	1.95 µM	5.71	> 125 µM	> 500 µM	0.8 to 2 µM	–	–	–
CN1CCN(c2c(F)cc3c(=O)c(C(=O)O)cn4c3c2Oc2cc(N)ccc2-4)CC1	–	–	–	–	15.6 µM	–	0.48 µM	6.32	15.6 to 31.2 µM	3.9 to 7.8 µM	–	–	–	–
N#Cc1ccc2c(c1)Oc1c(F)c(F)cc3c(=O)c(C(=O)O)cn-2c13	–	–	200 µM (≈ 68 µg/mL)	–	–	> 200 µM	31.2 µM	4.51	–	–	–	> 200 µM	–	–
CC(=O)Nc1ccc2c(c1)Oc1c(F)c(F)cc3c(=O)c(C(=O)O)cn-2c13	–	–	> 200 µM	–	–	> 200 µM	7.8 µM	5.11	–	–	–	> 200 µM	–	–
Nc1ccc2c(c1)Oc1c(N3CC[C@H](N)C3)c(F)cc3c(=O)c(C(=O)O)cn-2c13	–	–	1.56 µM (≈ 0.618 µg/mL)	–	–	> 200 µM	0.48 to 0.97 µM	6.14	–	–	–	6.25 µM (≈ 2.48 µg/mL)	> 63.1 µM	–
O=C(O)c1cn2c3c(c(F)c(F)cc3c1=O)Oc1cc(C(F)(F)F)ccc1-2	–	–	> 200 µM	–	–	> 200 µM	125 to 250 µM	3.61	–	–	–	25 µM (≈ 9.58 µg/mL)	–	–
Nc1ccc2c(c1)Oc1c(N3CCNCC3)c(F)cc3c(=O)c(C(=O)O)cn-2c13	–	–	0.39 µM (≈ 0.155 µg/mL)	–	7.8 µM	> 200 µM	0.24 µM	6.62	7.8 to 15.6 µM	1.95 to 3.9 µM	–	–	> 126 µM	–
Nc1ccc2c(c1)Oc1c(N3CCC(N4CCCCC4)CC3)c(F)cc3c(=O)c(C(=O)O)cn-2c13	–	–	0.39 to 0.78 µM (≈ 0.187 to 0.373 µg/mL)	–	3.9 µM	> 200 µM	0.48 µM	–	15.6 µM	–	–	1.56 µM (≈ 0.746 µg/mL)	24.4 µM	2.5 µM (≈ 1.2 µg/mL)
CN1CCN(c2c(F)cc3c(=O)c(C(=O)O)cn4c3c2Oc2cc([N+](=O)[O-])ccc2-4)CC1	–	–	1.56 µM (≈ 0.687 µg/mL)	–	31.2 µM	100 µM (≈ 44 µg/mL)	1.95 µM	5.71	62.5 to 125 µM	–	–	0.78 µM (≈ 0.344 µg/mL)	95 µM	19 µM (≈ 8.37 µg/mL)
Nc1ccc2c(c1)Oc1c(NC3CCCC3)c(F)cc3c(=O)c(C(=O)O)cn-2c13	–	–	25 µM (≈ 9.88 µg/mL)	–	–	> 200 µM	3.9 µM	5.41	–	–	–	12.5 µM (≈ 4.94 µg/mL)	–	–
CCOC(=O)c1cn2c3c(c(F)c(F)cc3c1=O)Oc1cc([N+](=O)[O-])ccc1-2	–	–	50 µM (≈ 19.4 µg/mL)	–	–	> 200 µM	15.6 µM	4.81	–	–	–	25 µM (≈ 9.71 µg/mL)	–	–
Nc1ccc2c(c1)Oc1c(NCCc3ccccc3)c(F)cc3c(=O)c(C(=O)O)cn-2c13	–	–	50 µM (≈ 21.6 µg/mL)	–	–	> 200 µM	3.9 µM	5.41	–	–	–	25 to 50 µM (≈ 10.8 to 21.6 µg/mL)	–	–
Nc1ccc2c(c1)Oc1c(NCCN3CCOCC3)c(F)cc3c(=O)c(C(=O)O)cn-2c13	–	–	0.78 µM (≈ 0.344 µg/mL)	–	7.8 to 15.6 µM	> 200 µM	–	–	15.6 to 31.2 µM	–	–	1.56 µM (≈ 0.687 µg/mL)	43 µM	21.6 µM (≈ 9.51 µg/mL)
O=C(O)c1cn2c3c(c(N4CCNCC4)c(F)cc3c1=O)Oc1cc([N+](=O)[O-])ccc1-2	–	–	> 200 µM	–	–	> 200 µM	3.9 µM	5.41	–	–	–	> 200 µM	–	–
